Source: PubChem BioAssay (several laboratories)
Sampled rows, rich in hits. Any-hit rate of the full collection: about 3.3%.
STAT3 act – increases IL-6 driven STAT3 reporter signal; hit rate 0.91% among 190,000; activation (% of control), % at 5.6 µM; AID 871; U3A cells, IL-6 STAT3-luciferase reporter, luminescence; 100% = signal with IL-6 EC80 alone;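 active = activation above the screen-wide mean of compound activation plus 3 SD, cut at about 130% in these data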;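 note: 0% = background luminescence of wells with medium and substrate only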
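Material: human STAT1-deficient U3A cells with stable STAT3-luciferase reporter / Probe or stimulus: IL-6 stimulus at 33 ng/mL final / Schedule: 1 h compound pre-exposure, 6 h IL-6 stimulation, 37 °C / Technique: luminescence / Read-out basis: percent of IL-6-only median luminescence / Control set: IL-6-only high control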
ABCB6 inh MLPCN – human ABCB6 transporter inhibition | K562-ABCB6 porphyrin accumulation, flow cytometry, 1 h; stronger effect = lower value | fluorescence ratio to DMSO, % at 10 µM | AID 602162 | Q9NP58 | hit rate 0.19% among 360,000;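 active = fluorescence ratio to DMSO below 75%, the collection mean minus 3 SD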;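 note: signal is porphyrin accumulated inside mitochondria; 100% equals median channel fluorescence of DMSO control wells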
GAA850 FXN act – activators of GAA850 frataxin (FXN) promoter; HEK293 lucGAA850 FXN promoter luciferase reporter, 24 h; percent of 10 µM SAHA response; AID 540364; activation, % at 6 µM; hit rate 0.56% among 360,000;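 active = activation above the average of all compounds screened plus 3 SD, cutoff fixed separately per campaign, cut at about 7.5% in these data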;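 note: 0% = DMSO wells and 100% = 10 µM SAHA wells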
AHR activator – activates the human aryl hydrocarbon receptor; P35869; AHR-responsive luciferase reporter cells, luminescence; activation, % at 5 µM; hit rate 2.5% among 320,000; in the data active = activation above about 47%;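 note: 0% = vehicle wells and 100% = reference agonist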
Target sequence (P35869 whole entry, looked up): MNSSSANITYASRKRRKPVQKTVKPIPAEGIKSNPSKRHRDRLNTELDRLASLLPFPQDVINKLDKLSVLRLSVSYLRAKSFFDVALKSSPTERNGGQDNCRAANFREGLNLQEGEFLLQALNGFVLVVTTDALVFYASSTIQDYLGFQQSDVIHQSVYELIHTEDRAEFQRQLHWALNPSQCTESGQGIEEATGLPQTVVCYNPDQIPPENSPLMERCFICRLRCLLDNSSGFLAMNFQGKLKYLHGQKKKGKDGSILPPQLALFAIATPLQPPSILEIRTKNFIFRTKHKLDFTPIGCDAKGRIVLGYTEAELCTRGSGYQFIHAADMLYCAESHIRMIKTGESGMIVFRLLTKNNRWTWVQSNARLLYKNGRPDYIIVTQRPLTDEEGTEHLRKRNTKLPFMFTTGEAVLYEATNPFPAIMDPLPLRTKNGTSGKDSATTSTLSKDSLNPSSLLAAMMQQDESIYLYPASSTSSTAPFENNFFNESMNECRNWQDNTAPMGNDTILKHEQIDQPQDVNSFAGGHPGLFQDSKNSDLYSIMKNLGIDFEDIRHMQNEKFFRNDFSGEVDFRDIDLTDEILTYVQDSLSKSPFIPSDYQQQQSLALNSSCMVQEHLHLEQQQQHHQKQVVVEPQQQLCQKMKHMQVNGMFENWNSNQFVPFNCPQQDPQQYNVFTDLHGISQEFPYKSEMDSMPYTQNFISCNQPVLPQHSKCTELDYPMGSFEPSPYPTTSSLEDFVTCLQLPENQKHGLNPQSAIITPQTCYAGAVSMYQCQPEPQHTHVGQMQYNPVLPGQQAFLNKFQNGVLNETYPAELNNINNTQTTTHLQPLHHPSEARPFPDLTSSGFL
GAA30 FXN cntr – activates GAA30 frataxin promoter, counter-screen for GAA850 activators; activation, % at 6 µM; shares compounds with GAA850 FXN act; hit rate 66% among 1,900; HEK293 lucGAA30 FXN promoter luciferase, 24 h; DMSO = 0%, 5 µM ipriflavone = 100%;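 active = mean activation above the mean of solvent-only control wells plus 3 SD, cut at about 22% in these data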;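 note: counterscreen of GAA850 promoter hits where activity marks nonselective or luminescence artifacts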
FXN GAA850 conf – GAA850 FXN promoter activation confirmation | shares compounds with GAA850 FXN act | HEK293 lucGAA850 FXN promoter luciferase reporter, 24 h; 100% = activation by SAHA | activation, % at 6 µM | hit rate 86% among 1,900;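 active = mean activation above a set limit taken from the primary screen, cut at about 8% in these data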;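 note: 0% = DMSO wells and 100% = 10 µM SAHA wells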
Numbers without * were called inactive; nt = no result shown; ! = not active in a repeat.

SMILES	STAT3 act	ABCB6 inh MLPCN	GAA850 FXN act	AHR activator	GAA30 FXN cntr	FXN GAA850 conf
Cc1ccc(CN2CC(=O)N3[C@H]4c5cc(C)ccc5OC[C@@H]4[C@H](c4ccccc4)[C@]3(C)C2=O)cc1	nt	98.0	1.4	0.4	nt	nt
O=C(O)c1ccc(-c2noc(-c3ccccc3Cl)n2)cc1	nt	104.0	2.8	-3.1	nt	nt
CCCn1c(N)c(C(=O)COC(=O)CNC(=O)c2ccccc2OCC)c(=O)[nH]c1=O	nt	102.0	0.9	-2.5	nt	nt
CCn1c(SCc2nc3ccccc3s2)nc2cc(S(=O)(=O)N3CCOCC3)ccc21	nt	108.0	11.7*	9.3	81.0*	33.3*
CCc1ccc(NC(=O)c2[nH]c(C)c(C(C)=O)c2C)cc1	nt	102.0	4.7	19.8	nt	nt
COc1ccc2[nH]c3c(c2c1)CCN1C(=O)C(CC(=O)NCc2ccco2)C[C@H](C(=O)N(C(C)C)C(C)C)[C@@]31C (stereo partly drawn)	nt	96.0	-4.4	nt	nt	nt
Cc1ccc(-c2cc(NC(=O)c3ccccc3[N+](=O)[O-])n[nH]2)cc1	nt	100.0	-1.4	44.7	nt	nt
O=C1C=CC(O)C2(CO)OC12 (stereo not drawn)	nt	98.0	11.7*	nt	-1.1	12.2*
Cc1ccc(N2C(=O)N3[C@H](c4ccc(F)cc4)[C@@H]4C(=O)N(C5CCCCC5)C(=O)[C@@H]4[C@]3(C)C2=O)cc1	nt	101.0	13.0*	2.6	19.6	4.9
c1ccc(-c2n[nH]c(-c3ccccn3)n2)nc1	102.7	94.0	7.7*!	11.5	102.2*	27.2*
Fc1ccc(Nc2nc(-c3ccncc3)cs2)cc1	104.3	98.0	7.9*	11.7	88.7*	32.8*
CCCCN1C(=O)C(O)(c2ccccc2)c2cc(Br)ccc21 (stereo not drawn)	nt	89.0	8.1*	0.4	20.5	13.6*
CCOc1ccc(NC(=O)C2CCCN(S(=O)(=O)c3ccc4c(c3)CC(C)N4C(C)=O)C2)cc1 (stereo not drawn)	nt	100.0	-0.7	-1.0	nt	nt
COC(=O)c1cccc(CN2C(=O)SC(Nc3ccc(C)cc3)C2=O)c1 (stereo not drawn)	nt	99.0	-0.5	-0.8	nt	nt
CCc1nnc(NC(=O)C2CCCN2S(=O)(=O)c2ccc(F)cc2)s1 (stereo not drawn)	107.5	96.0	0.4	8.3	nt	nt
COc1ccc(C(=O)Nc2ccc(O)c3ccccc23)cc1	nt	95.0	-3.0	38.6	nt	nt
CCOC(=O)C1Cc2c([nH]c3ccccc23)CN1 (stereo not drawn)	93.1	95.0	1.9	0.8	nt	nt
Cc1cccc(Nc2nc(N)c(C#N)c(CC#N)c2C#N)c1	100.3	98.0	8.2*	49.7*	27.2*	17.2*
CCc1cc2cc(C)c(C)cc2nc1SCC(=O)NNC(=O)c1ccco1	93.2	103.0	0.2	7.0	nt	nt
Cc1ccc(NC(=O)c2cccs2)cc1NC(=O)c1ccc(F)cc1	nt	93.0	1.6	39.3	nt	nt
CCCc1ccc(OCc2ccc(C(=O)N3CCSCC3)o2)cc1	nt	97.0	7.6*	7.7	100.4*	38.1*
CCOC(=O)C1=C(O)/C(=C/c2cc(OC)c(OC)c(OC)c2)SC1=Nc1ccc(OC)cc1	104.8	82.0	9.6*	3.0	16.8	10.9*
O=c1c2c3c(sc2nc2n1N=C(c1cccs1)CS2)CCCC3	83.2	96.0	9.6*	5.9	87.4*	40.2*
O=S(=O)(c1ccccc1)N1CCN(C2CCN(Cc3ccccc3)CC2)CC1	108.0	100.0	0.0	-1.0	nt	nt
CCOC(=O)CN1C(=O)SC(CC(=O)Nc2nccs2)C1=O (stereo not drawn)	96.8	101.0	-0.8	-1.5	nt	nt
SMILES	STAT3 act	ABCB6 inh MLPCN	GAA850 FXN act	AHR activator	GAA30 FXN cntr	FXN GAA850 conf
CCOC(=O)c1cnc(Nc2nc3ccccc3o2)nc1CSC(=S)N(CC)CC	101.0	98.0	11.0*	-1.6	40.6*	24.7*
COc1cc(CNc2ccc3[nH]c(=O)[nH]c3c2)ccc1OCc1ccc(C)cc1	nt	94.0	9.0*	nt	74.1*	30.0*
CN1CCN(NC(=O)CN2C(=O)/C(=C/c3ccccc3Cl)SC2=S)CC1	94.2	100.0	1.3	-2.5	nt	nt
CCc1cccc(NC(=O)C2CCCN2C(=O)Nc2ccc(C)cc2)c1 (stereo not drawn)	nt	98.0	-1.2	1.4	nt	nt
Brc1ccccc1OCCCn1cnc2ccccc21	101.9	99.0	8.7*	-3.7	101.3*	36.2*
CC(C)(C)c1csc(N/N=C/c2cccnc2)n1	95.9	90.0	7.9*	28.2	91.5*	37.0*
O=C(/C=C/c1ccc(O)c(O)c1)c1ccccc1O	nt	100.0	12.8*	-4.5	74.7*	34.7*
O=S(=O)(/N=C(/c1ccccc1)N1CCOCC1)c1ccc(F)cc1	nt	102.0	2.4	5.3	nt	nt
N#CCSc1ccc(-c2nc3ccccc3[nH]2)cn1	97.6	90.0	7.8*	11.3	85.3*	27.0*
